Screens: PubChem, several laboratories
Rows were chosen to be rich in hits. Some 3.8% of all compounds tested hit in one or more screens of this group.
Measles CPE: protection of cells from measles virus | Measles virus-infected cells, CPE protection, absorbance | protection (pct of control), % at 4 µM | actives 1.5% (n = 140,000); in the data active means protection mostly above about 24%, no sharp cut-off; inactive means mostly below about 26%
Yeast life ext: yeast lifespan extension. S. cerevisiae growth with nicotinamide, OD615; deaD strain in restrictive glucose medium. inhibition of the nicotinamide effect, % at 10 µM. actives 0.68% (n = 130,000);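 active means inhibition above a set limit, placed 3 SD over the median of all compounds, cut at about 26% in these data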;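 further: 0% = nicotinamide-treated wells and 100% = cells grown without nicotinamide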
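System: Modified budding yeast, DeaD strain | Buffer or medium: Restrictive glucose medium | Also added: 1.5 mM nicotinamide | Doses: 10 µM single point, 0.25% DMSO | Schedule: 48 h compound exposure at 30 °C, humidified | Detection: Absorbance at 615 nm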
Yeast growth inh: yeast BB579 growth reduction in restrictive medium; S. cerevisiae BB579 growth, OD615, 48 h; inhibition, % at 10 µM; actives 0.51% (n = 140,000); AID 804;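 active means inhibition above a set limit, 3 SD over the mean compound inhibition, cut at about 44% in these data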
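Test system: DeaD yeast strain BB579 / Buffer or medium: restrictive glucose-based CSMM-D medium / Doses: single 10 µM dose / Schedule: 4 h cell preincubation, 48 h compound exposure, 30 °C humidified / Technique: culture absorbance at 615 nm / Controls: amphotericin B positive control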
RAM inhibit: blocks the yeast RAM network; S. cerevisiae dse1pr::URA3 reporter, 5-FOA growth OD615, 2 d; analog-sensitive cbk1-as2 kinase mutant strain; inhibition, % at 50 µM; actives 1.8% (n = 190,000); AID 868;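 active means inhibition above a set limit, 3 SD over mean compound inhibition, cut at about 8.4% in these data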;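 further: 0% = DMSO-only wells with no growth and 100% = 10 µM 1-NA-PP1 full growth; inhibition rescues growth on 5-FOA so higher OD means more RAM inhibition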
Active calls of the source: *; . = no result given.

SMILES	Measles CPE	Yeast life ext	Yeast growth inh	RAM inhibit
Cn1c(=O)c2c(ncn2CC(=O)NCc2cccnc2)n(C)c1=O	39*	-8	-38	0
O=C(Nc1ccc(S(=O)(=O)Nc2ccccc2)cc1)c1ccc(CN2CCOCC2)cc1	.	.	.	1
CSc1nc(C(=O)N2CCCC(C(=O)c3ccc(Cl)cc3)C2)cs1 (stereo not drawn)	.	.	.	-1
CCOC(=O)C1Cc2ccccc2CN1 (stereo not drawn)	2	-2	-37	2
Cc1csc(NC(=O)Cc2coc3cc(C)c(C(C)C)cc23)n1	55	-18	83*	2
COC(=O)C(C)Oc1ccc(Oc2nc(Cl)ccc2Cl)cc1 (stereo not drawn)	.	.	.	2
Cc1cc(Cl)ccc1C(=O)C1CCCN(C(=O)c2cnsn2)C1 (stereo not drawn)	.	.	.	0
CCCCOc1ccc(Cc2n[nH]c(=S)n2N)cc1	40*	2	-9	0
Clc1ccc(-n2cc(COCc3ccccc3)nn2)cc1	.	.	.	0
CC(C)COC(=O)c1ccc2c(c1O)C(=O)c1ccccc1C2=O	8	-8	-26	8.8*
O=C(Nc1ccccc1)c1cc(S(=O)(=O)N2CCOCC2)cs1	18	-8	-14	1
COC(=O)/C(C#N)=C/c1c(Oc2cc(C)cc(C)c2)nc2c(C)cccn2c1=O	7	2	-25	9.1*
O=C1CC(N2CCN(c3ccc(F)cc3)CC2)C(=O)N1Cc1cccs1 (stereo not drawn)	1	-8	-61	2
COc1ccccc1C(=O)C1CCCN(C(=O)c2snnc2C)C1 (stereo not drawn)	.	.	.	2
CCc1cc2c(SCC(=O)c3ccc(C)cc3)ncnc2s1	41*	.	-43	9.9*
COc1cccc(CN(CC2CCCO2)S(=O)(=O)c2ccc(S(=O)(=O)NCC3CCCO3)cc2)c1OC (stereo not drawn)	10	-11	-51	0
O=Nc1c(O)n(Cc2cccc(C(F)(F)F)c2)c2ccccc12	.	.	.	4
Cc1ccc(C(=O)NCCSc2ccc(Cl)cc2)cc1S(=O)(=O)Nc1ccccc1	43	-5	-37	10*
COC(=O)c1c(C)c2c(C)cc3ccccn3c-2c1C(=O)OC	6	-18	1	0
CCc1c(C)nc(SC(C(=O)O)c2ccccc2)c(C#N)c1C (stereo not drawn)	16	0	-26	0
O=[N+]([O-])c1cccc(/C=C/C=N/Nc2nc(N3CCCCC3)nc(N3CCCCC3)n2)c1	.	.	.	4
O=C(OCc1ccc2c(c1)OCO2)c1ccc(S(=O)(=O)N2CCCC2)cc1	4	-10	-45	1
COC(=O)c1ccc(-n2c(C)cc(C(=O)COC(=O)CC3Sc4ccccc4NC3=O)c2C)cc1 (stereo not drawn)	5	-2	-28	8.8*
CCCn1c(N)c(Br)c(=O)[nH]c1=O	45*	5	4	0
Cc1c(C(=O)NCCSCc2ccc(Cl)cc2Cl)cccc1[N+](=O)[O-]	18	-4	-33	11*
SMILES	Measles CPE	Yeast life ext	Yeast growth inh	RAM inhibit
O=C(CN(C(=O)c1csnn1)c1cccc2ccccc12)NC1CCCC1	.	.	.	0
O=C(C1CCN(C2CCN(CC3CC=CCC3)CC2)CC1)N1CCOCC1 (stereo not drawn)	.	.	.	-1
Cc1noc(C)c1CCC(=O)N1CCCC(CCC(=O)NCc2ccccc2F)C1 (stereo not drawn)	.	.	.	1
COc1ccc(C(=O)C[n+]2ccc3c(c2)nnn3-c2ccccc2)cc1	.	.	.	0
O=C(c1ccco1)N1CCN(c2ccc(F)cc2)CC1	.	.	.	3
CCOc1cc(S(=O)(=O)NCCc2cccc(C)c2)c(OCC)cc1-n1cnnn1	16	-15	3	8.8*
Cc1cc(C)n(-c2nc3ccccc3nc2Nc2ccc3c(c2)OCO3)n1	42*	-2	-47	7
COc1cc(-n2c(=O)c3ccccc3n(Cc3cc(=O)n4ccccc4n3)c2=O)cc(OC)c1OC	14	-2	-71	1
O=[N+]([O-])c1ccc2nc(SCc3ccccc3Cl)sc2c1	3	-12	-28	9.6*
O=C(O)c1cc2ccc3ccccc3c2oc1=O	9	.	64*	-2
COc1ccc(/C=C/C(=O)c2c(O)cc(C)oc2=O)c(OC)c1	18	-8	-54	7
CCOC(=O)c1[nH]nc(C(=O)c2ccc(Br)cc2)c1O	.	48*	-35	2
O=C1CC(=O)C(n2cncn2)C(c2ccc(Cl)cc2Cl)C1 (stereo not drawn)	22*	-11	-52	2
CCC12CN3CC(CC)(CN(C1)C3c1c(O)ccc3ccccc13)C2=O (stereo not drawn)	5	26*	-38	0
CCCN(CC(=O)Nc1ccc(Cl)cc1Cl)C(=O)/C=C/c1cc(OC)ccc1OC	15	-2	-24	11*
COc1cc(/C(C)=N\NC(N)=S)cc(OC)c1OC	35*	3	-5	3
Cc1[nH]n(-c2ccccc2)c(=O)c1/C=N/Nc1nncc(-c2ccccc2)n1	4	-10	98*	-2
CC(C)CSc1nnc2c(n1)[nH]c1ccccc12	5	-9	-52	5
COc1cc(-c2nnc(COc3ccc4ccccc4c3)o2)cc(OC)c1OC	26	-8	-37	9.4*
CCc1nc(Nc2ccncc2)c2oc3ccccc3c2n1	3	-18	-25	0
CC(=O)c1ccc(NC(=O)N2C3CCC2CC(O)(c2cccnc2)C3)cc1 (stereo not drawn)	.	.	.	0
COC(=O)c1sccc1-c1ccc(C(=O)Nc2cccc(Cl)c2)o1	6	-10	-44	9.8*
Cc1cccc2c(CC(=O)Nc3ccccc3)noc12	23	-3	-26	2
COc1ccc(CN(C(=O)c2ccco2)c2ccccc2)cc1	19	.	-39	1
COc1ccc(C(=O)SC2=NCCS2)cc1	9	.	-39	-1
SMILES	Measles CPE	Yeast life ext	Yeast growth inh	RAM inhibit
CC[n+]1c(/C=C/C=C/N(C(C)=O)c2ccccc2)sc2cc(OC)ccc21	3	13	-40	1
COc1ccccc1N/C(N)=N/c1nc(CSc2nc3ccccc3s2)cc(=O)[nH]1	2	1	-20	3
O=C(O)CCC(=O)NNc1ncnc2ccccc12	.	.	.	1
CSCCC(NC(=O)c1ccc(Cl)cc1)C(=O)OCC(=O)Nc1cc(Cl)ccc1C (stereo not drawn)	27	-2	3	10*
CN(C)c1ccnc2sc3c(NCC(O)CO)ncnc3c12 (stereo not drawn)	15	2	-12	0
COc1ccc(N2CCN(C(=O)c3ccc(NS(=O)(=O)c4ccc(F)c(F)c4)cc3)CC2)cc1	20	-7	-85	0
Cc1ccc(COc2ccc(Br)cc2/C=N/O)cc1	15	-8	89*	4
Cc1ccccc1C(=O)Oc1ccc(Br)cc1C(=S)N1CCCC1	5	2	-41	9.8*
Oc1c(Br)cc(Br)cc1C=Nc1ccc2c(c1)OCO2	6	9	97*	-1
CCc1c(C)nc(SCC(=O)Nc2c(C)n(C)n(-c3ccccc3)c2=O)[nH]c1=O	16	-20	9	0
CC1=CS(=O)(=O)CC1Sc1nc2ccccc2[nH]1 (stereo not drawn)	4	68*	-59	1
